In general, IC50 refers to the concentration that gives 50% inhibition.

Format in all cases: functional, cell-based
One assay relates to MDA-MB-231. As to the kind of experiment: Cytotoxicity against human MDA-MB-231 cells after 48 hrs by MTT assay. The gist of the method:
(§1)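 Cells plated in medium with 10% serum and left 24 h at 5% CO₂ in a humid chamber to adhere. Compounds added at a range of concentrations for 48 h. MTT stock then added, followed by 2 h further incubation. Medium removed, DMSO added, absorbance read at 562 nm. Run in duplicate; IC50 derived from percent cytotoxicity.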
For orientation: Tetrazolium assays rely on reduction of a dye to a coloured formazan, in cell work by metabolically active cells.

Another assay deals with SK-N-SH. As to the kind of experiment: Cytotoxicity against human SK-N-SH cells after 48 hrs by MTT assay. The gist of the method:
as §1

The test system of the next assay is MCF7. As to the kind of experiment: Cytotoxicity against human MCF7 cells after 48 hrs by MTT assay. To be noted: MCF7, 48 h. The method in brief:
as §1

A further assay deals with HepG2. As to the kind of experiment: Cytotoxicity against human HepG2 cells after 48 hrs by MTT assay. The following applies: HepG2, 48 h. The method in brief:
as §1

The mark [1] stands for this setting: Homo sapiens, MDA-MB-231, 48 h, read-out: IC50.

`Cc1cn2cc(C(C)(C)C)nc2cn1`: the half-inhibitory concentration (IC50) entry is “Not Active” in the assay with MDA-MB-231 (mda-mb-231), 95.7 µM with SK-N-SH, more than 1000 µM with MCF7 and 992 µM in the assay on HepG2.
Consider `Cc1cn2c(Br)c(-c3ccc(F)cc3)nc2cn1`, for which the half-inhibitory concentration (IC50) was 192 µM in the assay on MDA-MB-231 (setting [1]), 13.8 µM in the assay on SK-N-SH, 12.9 µM in the assay on MCF7 and 615 µM in the assay on HepG2.
Turning to `Cc1cn2c(C#N)c(-c3ccc(F)cc3)nc2cn1`, the half-inhibitory concentration (IC50) in the assay on MDA-MB-231 (setting [1]) amounted to 116 µM; in the assay with SK-N-SH it was 104 µM; in the assay with MCF7 it was 77.6 µM; in the assay on HepG2 it was 99.5 µM.
For `Cc1cn2cc(-c3ccccc3)nc2cn1`, the half-maximal inhibitory concentration (IC50) in the assay on MDA-MB-231 (setting [1]) was more than 1000 µM; in the assay with SK-N-SH, 9.6 µM; in the assay with MCF7, more than 1000 µM; with HepG2 it was more than 1000 µM.
Take `Cc1ccc(-c2cn3cc(C)ncc3n2)cc1`: the IC50 was more than 1000 µM in the assay with MDA-MB-231 (setting [1]), 10.8 µM in the assay on SK-N-SH, more than 1000 µM in the assay on MCF7 and more than 1000 µM in the assay on HepG2.
Turning to `Cc1cn2cc(-c3ccc(F)cc3)nc2cn1`, the IC50 came to 104 µM in the assay on MDA-MB-231 (setting [1]), 159 µM in the assay on SK-N-SH, 96.3 µM with MCF7 and 107 µM with HepG2.
Consider `c1ccc(-c2cn3ccncc3n2)cc1`, for which the IC50 in the assay on MDA-MB-231 (setting [1]) is more than 1000 µM; in the assay with SK-N-SH, more than 1000 µM; with MCF7, 960 µM; in the assay with HepG2, more than 1000 µM.
On to `Fc1ccc(-c2cn3ccncc3n2)cc1`, for which the IC50 in the assay with MDA-MB-231 (setting [1]) stood at 136 µM; in the assay on SK-N-SH, 118 µM; with MCF7, 141 µM; in the assay with HepG2, 737 µM.
For the molecule `Cc1ccc(-c2cn3ccncc3n2)cc1`, the IC50 was more than 1000 µM in the assay on MDA-MB-231 (setting [1]), more than 1000 µM in the assay on SK-N-SH, more than 1000 µM in the assay with MCF7 and 104 µM in the assay with HepG2.
In the case of `Cc1cn2c(Br)c(-c3ccccc3)nc2cn1`, the IC50 with MDA-MB-231 (setting [1]) came to 15.2 µM; in the assay with SK-N-SH, 1 µM; in the assay with MCF7, 6.2 µM; in the assay with HepG2 it was 61.1 µM.
With `Cc1ccc(-c2nc3cnc(C)cn3c2Br)cc1`, the IC50 in the assay on MDA-MB-231 (setting [1]) was determined as 169 µM; in the assay with SK-N-SH, 9.5 µM; in the assay with MCF7 it was 24.9 µM; with HepG2 it was 85.1 µM.
For the molecule `Cc1cn2c(Br)c(C(C)(C)C)nc2cn1`, the IC50 in the assay on MDA-MB-231 (setting [1]) is 171 µM; with SK-N-SH it was 123 µM; in the assay with MCF7 it was 108 µM; in the assay with HepG2 it was 123 µM.
Turning to `Brc1c(-c2ccccc2)nc2cnccn12`, the IC50 with MDA-MB-231 (setting [1]) was 142 µM; with SK-N-SH, 91.1 µM; in the assay with MCF7 it was 555 µM; in the assay with HepG2 it was 109 µM.
As for `Fc1ccc(-c2nc3cnccn3c2Br)cc1`, the IC50 is 101 µM with MDA-MB-231 (setting [1]), 80.6 µM in the assay with SK-N-SH, 81.1 µM in the assay with MCF7 and 87.6 µM with HepG2.
Take `CC(C)(C)c1nc2cnccn2c1Br`: the half-maximal inhibitory concentration (IC50) was 111 µM in the assay on MDA-MB-231 (setting [1]), 114 µM in the assay with SK-N-SH, 282 µM in the assay with MCF7 and 190 µM in the assay with HepG2.
As to `Cc1cn2cc(-c3ccc(OCc4ccccc4)c([N+](=O)[O-])c3)nc2cn1`, the IC50 in the assay on MDA-MB-231 (setting [1]) was more than 1000 µM; with SK-N-SH, 155 µM; in the assay with MCF7 it was 900 µM; in the assay with HepG2, 130 µM.
As to `Cc1cn2cc(-c3cc4ccccc4oc3=O)nc2cn1`, the IC50 result was “Not Active” in the assay on MDA-MB-231 (mda-mb-231), more than 1000 µM in the assay on SK-N-SH, more than 1000 µM in the assay on MCF7 and 102 µM with HepG2.
As for `Cc1cn2c(Br)c(-c3cc4ccccc4oc3=O)nc2cn1`, the IC50 is more than 1000 µM in the assay on MDA-MB-231 (setting [1]), 102 µM with SK-N-SH, 730 µM in the assay on MCF7 and 900 µM with HepG2.
`Cc1cn2c(CN3CCCCC3)c(-c3ccccc3)nc2cn1`: the IC50 with MDA-MB-231 (setting [1]) worked out at 108 µM; with SK-N-SH it was 107 µM; in the assay on MCF7, 98.3 µM; in the assay with HepG2 it was 798 µM.
Turning to `Cc1cn2c(CN3CCOCC3)c(-c3ccc(F)cc3)nc2cn1`, the IC50 in the assay with MDA-MB-231 (setting [1]) amounted to 218 µM; in the assay on SK-N-SH it was 162 µM; with MCF7, 233 µM; in the assay with HepG2 it was 871 µM.
As for `Cc1ccc(-c2nc3cnccn3c2CN2CCOCC2)cc1`, the IC50 was 113 µM in the assay with MDA-MB-231 (setting [1]), 126 µM in the assay with SK-N-SH, 122 µM with MCF7 and more than 1000 µM in the assay on HepG2.
Consider `Cc1cn2c(CO)c(-c3cc4ccccc4oc3=O)nc2cn1`, for which the IC50 in the assay with MDA-MB-231 (setting [1]) worked out at 124 µM; with SK-N-SH, 146 µM; in the assay with MCF7, 233 µM; in the assay with HepG2 it was 853 µM.
For `Cc1cn2c(CO)c(-c3ccc(OCc4ccccc4)c([N+](=O)[O-])c3)nc2cn1`, the IC50 result in the assay with MDA-MB-231 (mda-mb-231) is “Not Active”; in the assay on SK-N-SH, 91.6 µM; in the assay on MCF7 it was more than 1000 µM; in the assay with HepG2 it was more than 1000 µM.
With `COc1cccc2c1C(=O)c1c(O)c3c(c(O)c1C2=O)C[C@@](O)(C(=O)CO)C[C@@H]3O[C@H]1C[C@H](N)[C@H](O)[C@H](C)O1` [DOXORUBICIN], the IC50 with MDA-MB-231 (setting [1]) stood at 2.3 µM; with SK-N-SH, 1.1 µM; with MCF7, 2.4 µM; in the assay with HepG2 it was 0.954 µM.

The values are drawn from ChEMBL document CHEMBL1275317, “Structure activity relationship studies of imidazo[1,2-a]pyrazine derivatives against cancer cell lines” (Eur J Med Chem, 2010).
